The values below come from ChEMBL document CHEMBL4145612, “Phenolic Constituents Isolated from the Twigs of Cinnamomum cassia and Their Potential Neuroprotective Effects” (J Nat Prod, 2018).

By EC50 is commonly meant the concentration at which the effect is half-maximal.

The test concerns SH-SY5Y. The test can be described thus: Neuroprotective activity against tunicamycin-induced cell death in human SH-SY5Y cells pretreated for 6 hrs followed by tunicamycin addition measured after 48 hrs by MTT assay. The class given is functional, cell-based. The method in brief: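 SH-SY5Y cells grown in DMEM/High Glucose:F12 (1:1) with 10% FBS at 37 °C, 5% CO2, seeded 4 × 10^3/well and left 12 h. Compounds given at 25, 50 and 100 μM for 6 h, then tunicamycin added for 48 h. Medium replaced; MTT 0.5 mg/mL final, 4 h at 37 °C; absorbance 570 nm. Salubrinal 40 μM as positive control; three independent experiments, means ± SEM; EC50 derived.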
Background: Tetrazolium dyes change colour on reduction, which living cells bring about.

In the case of `C=CCc1cc(O)c(-c2c(OC)cc([C@H]3OO[C@H]3CO)cc2OC)c(OC)c1`, the Activity entry was “Dose-dependent effect” and the EC50 lay in the range of 21 to 75 µM.

On to `C=CCc1cc(O)c(-c2c(OC)cc([C@@H]3OO[C@@H]3CO)cc2OC)c(OC)c1`, for which the Activity entry was “Dose-dependent effect” and the EC50 is 21 to 75 µM.

Regarding `OC[C@H]1O[C@@H](OC/C=C/c2ccccc2)[C@H](O)[C@@H](O)[C@@H]1O`, the Activity result is “Dose-dependent effect” and the EC50 lay in the range of 21 to 75 µM.

As for `COc1ccc([C@@H]2C(=O)OC[C@H]2c2ccc3c(c2)OCO3)cc1`, the Activity result is “Dose-dependent effect” and the EC50 is 21 to 75 µM.

As for `O=C1OC[C@@H](c2ccc(O)c(O)c2)[C@@H]1c1ccc(O)cc1`, the Activity entry is “Dose-dependent effect” and the EC50 was 21 to 75 µM.

On to `COc1ccc([C@@H]2C(=O)OC[C@H]2c2ccc(O)c(OC)c2)cc1`, for which the Activity result was “Dose-dependent effect” and the concentration for a half-maximal effect (EC50) lay in the range of 21 to 75 µM.

With `COc1cc([C@H](OC)[C@@H]2CO[C@@H](c3cc(OC)c(O)c(OC)c3)[C@@H]2COC(C)=O)cc(OC)c1O`, the Activity result was “Dose-dependent effect” and the EC50 was 21 to 75 µM.

On to `O=C(CCc1ccccc1)OC/C=C/c1ccccc1`, for which the Activity entry is “Dose-dependent effect” and the EC50 lay within 21 to 75 µM.
